Where a SMILES comes first, the peptide text is derived from it. Bridges are numbered along the chain shown (N, C = ends). The star is where a group is joined. βGlc = OC[C@H]1O[C@@H](*)[C@H](O)[C@@H](O)[C@@H]1O
Experiments:
[1] = molecular target: toll-like receptor 4 (TLR4) (Homo sapiens, UniProt O00206); format: binding; details: ELISA, result in words
In short: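 Antagonism of LPS–TLR4 binding measured by ELISA, read as optical density at 450 nm. Each sample was run as four parallel experiments, with OD reported as mean ± standard deviation. IC50 values were derived from dose–response curves.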

thermal stability assay = format: physicochemical; details: heating experiments, 95 °C for 3 h
carboxypeptidase Y = test: carboxypeptidase Y-treatment experiments; format: in vitro ADME; details: 28 °C for 12 h, pH 6.0

Chain of toll-like receptor 4 (TLR4) (O00206 24-839): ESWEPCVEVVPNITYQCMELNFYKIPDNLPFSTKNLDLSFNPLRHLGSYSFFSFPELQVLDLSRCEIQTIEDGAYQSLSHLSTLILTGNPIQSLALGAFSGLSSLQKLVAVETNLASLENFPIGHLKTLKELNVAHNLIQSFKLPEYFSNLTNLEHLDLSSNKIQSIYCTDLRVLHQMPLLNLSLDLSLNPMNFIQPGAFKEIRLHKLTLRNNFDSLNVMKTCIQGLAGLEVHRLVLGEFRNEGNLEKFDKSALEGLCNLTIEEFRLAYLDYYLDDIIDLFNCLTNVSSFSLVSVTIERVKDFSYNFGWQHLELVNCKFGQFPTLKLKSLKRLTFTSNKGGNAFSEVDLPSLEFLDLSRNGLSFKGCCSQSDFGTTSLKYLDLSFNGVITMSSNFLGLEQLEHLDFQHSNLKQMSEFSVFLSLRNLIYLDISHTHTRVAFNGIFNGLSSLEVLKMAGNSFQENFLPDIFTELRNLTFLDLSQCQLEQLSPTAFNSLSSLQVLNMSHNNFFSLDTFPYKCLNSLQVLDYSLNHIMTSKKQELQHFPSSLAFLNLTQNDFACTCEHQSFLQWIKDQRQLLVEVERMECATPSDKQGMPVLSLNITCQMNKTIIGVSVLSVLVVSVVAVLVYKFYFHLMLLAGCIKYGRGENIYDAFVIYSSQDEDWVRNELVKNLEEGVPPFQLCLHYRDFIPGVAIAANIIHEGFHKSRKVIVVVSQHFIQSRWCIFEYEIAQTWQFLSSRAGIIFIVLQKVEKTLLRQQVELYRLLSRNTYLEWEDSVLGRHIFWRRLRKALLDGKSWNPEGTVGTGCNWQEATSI
Chain of toll-like receptor 4 (TLR4) (Q9Y6Y9 17-160 partner limits assumed): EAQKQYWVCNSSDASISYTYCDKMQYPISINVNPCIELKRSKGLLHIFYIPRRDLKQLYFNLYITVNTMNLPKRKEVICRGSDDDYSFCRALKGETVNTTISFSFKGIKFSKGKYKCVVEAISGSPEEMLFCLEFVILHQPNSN

Compound	antagonistic (inhibitory) activity against the binding of LPS to TLR4 [1]	thermal stability (thermal stability assay)	proteolytic stability (carboxypeptidase Y)
CC[C@H](C)[C@@H]1NC(=O)[C@H](C(C)C)NC(=O)[C@H](C(C)C)NC(=O)[C@H](CC(C)C)NC(=O)C[C@@H](C(=O)N[C@@H](Cc2c[nH]c3ccccc23)C(=O)N[C@@H](CC(N)=O)C(=O)N[C@@H](C)C(=O)N2CCC[C@H]2C(=O)NCC(=O)N[C@@H](Cc2c[nH]c3ccccc23)C(=O)N[C@@H](Cc2ccc(O[C@@H]3O[C@H](CO)[C@@H](O)[C@H](O)[C@H]3O)cc2)C(=O)O)NC(=O)[C@H](C)NC(=O)[C@H](CCC(N)=O)NC(=O)[C@H](C(C)C)NC1=O [compound 20, stlassin F15Y-I] (LVVIVQADWNAPGWY(βGlc)-OH; lactam N-8)	comparable inhibitory activities to stlassin (1)		
stlassin I4C [compound 21]	comparable inhibitory activities to stlassin (1)		
stlassin V2C/A11C [compound 18]		similarly high stability to that of 1	similarly high stability to that of 1

— publication PMC8480316 (Chemical Science, 2021)
